From ChEMBL document CHEMBL5653622 (Oncotarget, 2016)
Active and inactive are the calls of the source. The calls are words filed in the database; no cut-off is given here.

Key:
[1] = target: Inhibitor of nuclear factor kappa-B kinase subunit epsilon (Homo sapiens) (UniProt Q14164); test: Inhibition of human IKKe assessed as remaining activity at 10 uM in presence of ATP by radiometric kinase assay relative to control
[2] = target: T1, Dual specificity protein kinase CLK2 (Homo sapiens, UniProt P49760); test: Inhibition of human CLK2 by FRET based Z-LYTE kinase assay
[3] = Cmax in BALB/C mouse plasma at 10 mg/kg, iv by LC/MS-MS analysis; format: ADME, organism-based
Procedure, shortened: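 Female BALB/c mice received a single 10mg/kg bolus i.v. or p.o. Plasma (and spleen homogenate) extracted with methanol containing internal standards. Concentrations were measured by LC/MS-MS and PK parameters calculated with modelling software.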

[4] = target: T1, Dual specificity protein kinase CLK2; test: Inhibition of human CLK2 at 10 uM in presence of ATP by radiometric kinase assay relative to control
Homo sapiens = organism: Homo sapiens; test: Inhibition of human AMPK assessed as remaining activity at 10 uM in presence of ATP by radiometric kinase assay relative to control
HT-29 = test: Induction of apoptosis in human HT-29 cells assessed as increased in cleaved PARP in presence of gemcitabine by Western blotting analysis; format: functional, cell-based
Mus musculus [5] = test: In vivo inhibition of CHK1 in CRTac:Ncr-Fox1 mouse xenografted with human HT-29 cells assessed as reduction of phosphorylation of CHK1 on S296 at 100 mg/kg, po administered for 24 hrs by Western blotting analysis; format: functional, organism-based
Procedure, shortened: (§1)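 HT29 s.c. xenografts in female athymic nude mice. Single gemcitabine dose 100mg/kg i.v. on day 0, then one inhibitor dose 50 or 100mg/kg p.o. (DPTW vehicle) 24h later. Tumors taken 24h after the last dose, western blotted, and signals quantified by normalizing to GAPDH.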

[6] = target: RAC-beta serine/threonine-protein kinase (Homo sapiens) (UniProt P31751); test: Inhibition of human PKBb assessed as remaining activity at 10 uM in presence of ATP by radiometric kinase assay relative to control
RAC-beta serine/threonine-protein kinase (Homo sapiens), sequence (P31751 whole entry): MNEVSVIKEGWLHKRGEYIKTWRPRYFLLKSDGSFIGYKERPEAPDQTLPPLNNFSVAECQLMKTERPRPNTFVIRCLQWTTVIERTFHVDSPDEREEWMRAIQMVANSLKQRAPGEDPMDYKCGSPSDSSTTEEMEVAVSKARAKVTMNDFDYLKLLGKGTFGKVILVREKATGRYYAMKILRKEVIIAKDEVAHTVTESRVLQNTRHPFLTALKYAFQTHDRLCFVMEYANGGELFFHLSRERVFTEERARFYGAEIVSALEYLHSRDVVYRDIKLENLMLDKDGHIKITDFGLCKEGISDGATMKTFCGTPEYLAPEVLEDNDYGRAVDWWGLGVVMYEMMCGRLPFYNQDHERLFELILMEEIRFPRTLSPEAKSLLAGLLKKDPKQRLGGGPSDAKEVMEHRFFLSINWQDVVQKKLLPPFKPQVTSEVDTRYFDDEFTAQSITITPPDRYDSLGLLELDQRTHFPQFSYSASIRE

[7] = target: Serine/threonine-protein kinase N2 (Homo sapiens) (UniProt Q16513); test: Inhibition of human PRK2 assessed as remaining activity at 10 uM in presence of ATP by radiometric kinase assay relative to control
[8] = Inhibition of human CDK2/Cyclin A by FRET based Z-LYTE kinase assay
[9] = target: MAP kinase-interacting serine/threonine-protein kinase 1 (Homo sapiens) (UniProt Q9BUB5); test: Inhibition of human MNK1 assessed as remaining activity at 10 uM in presence of ATP by radiometric kinase assay relative to control
[10] = Toxicity in Emu-Myc driven transgenic mouse transplant model of B-cell lymphoma assessed as reduction in weight of bone marrow at 150 mg/kg, po administered for 9 days; format: organism-based; settings: in vivo, 216 h, time 9 day
[11] = target: Serine/threonine-protein kinase TAO1 (Homo sapiens) (UniProt Q7L7X3); test: Inhibition of human TAO1 assessed as remaining activity at 10 uM in presence of ATP by radiometric kinase assay relative to control
Serine/threonine-protein kinase TAO1 (Homo sapiens), sequence (Q7L7X3 whole entry): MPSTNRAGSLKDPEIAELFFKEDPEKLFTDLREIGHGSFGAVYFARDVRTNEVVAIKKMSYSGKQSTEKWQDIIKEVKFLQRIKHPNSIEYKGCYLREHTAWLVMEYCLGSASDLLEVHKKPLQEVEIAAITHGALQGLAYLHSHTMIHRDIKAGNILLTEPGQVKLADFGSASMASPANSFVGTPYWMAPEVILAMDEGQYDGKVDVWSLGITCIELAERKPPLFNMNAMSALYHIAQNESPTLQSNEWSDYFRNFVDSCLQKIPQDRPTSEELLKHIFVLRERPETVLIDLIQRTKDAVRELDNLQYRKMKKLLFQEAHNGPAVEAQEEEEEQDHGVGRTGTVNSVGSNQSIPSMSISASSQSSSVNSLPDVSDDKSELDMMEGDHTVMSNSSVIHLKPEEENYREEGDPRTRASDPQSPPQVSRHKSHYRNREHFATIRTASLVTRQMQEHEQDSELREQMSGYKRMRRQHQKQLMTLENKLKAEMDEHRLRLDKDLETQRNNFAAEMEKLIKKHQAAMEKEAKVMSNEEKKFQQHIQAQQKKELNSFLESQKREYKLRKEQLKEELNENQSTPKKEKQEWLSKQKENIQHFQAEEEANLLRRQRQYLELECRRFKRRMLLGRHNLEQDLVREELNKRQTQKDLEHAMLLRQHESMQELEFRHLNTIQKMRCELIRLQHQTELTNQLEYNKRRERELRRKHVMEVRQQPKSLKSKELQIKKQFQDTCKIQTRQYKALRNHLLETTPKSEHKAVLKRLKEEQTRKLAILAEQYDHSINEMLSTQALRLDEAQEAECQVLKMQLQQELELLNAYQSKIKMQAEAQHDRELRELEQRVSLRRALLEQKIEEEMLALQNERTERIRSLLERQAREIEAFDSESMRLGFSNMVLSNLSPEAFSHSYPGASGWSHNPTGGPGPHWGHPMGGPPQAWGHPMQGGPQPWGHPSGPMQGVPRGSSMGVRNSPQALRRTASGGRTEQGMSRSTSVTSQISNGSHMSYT

[12] = target: High affinity nerve growth factor receptor (Homo sapiens) (UniProt P04629); test: Inhibition of human TrkA assessed as remaining activity at 10 uM in presence of ATP by radiometric kinase assay relative to control
High affinity nerve growth factor receptor (Homo sapiens), sequence (P04629 33-796 limits assumed): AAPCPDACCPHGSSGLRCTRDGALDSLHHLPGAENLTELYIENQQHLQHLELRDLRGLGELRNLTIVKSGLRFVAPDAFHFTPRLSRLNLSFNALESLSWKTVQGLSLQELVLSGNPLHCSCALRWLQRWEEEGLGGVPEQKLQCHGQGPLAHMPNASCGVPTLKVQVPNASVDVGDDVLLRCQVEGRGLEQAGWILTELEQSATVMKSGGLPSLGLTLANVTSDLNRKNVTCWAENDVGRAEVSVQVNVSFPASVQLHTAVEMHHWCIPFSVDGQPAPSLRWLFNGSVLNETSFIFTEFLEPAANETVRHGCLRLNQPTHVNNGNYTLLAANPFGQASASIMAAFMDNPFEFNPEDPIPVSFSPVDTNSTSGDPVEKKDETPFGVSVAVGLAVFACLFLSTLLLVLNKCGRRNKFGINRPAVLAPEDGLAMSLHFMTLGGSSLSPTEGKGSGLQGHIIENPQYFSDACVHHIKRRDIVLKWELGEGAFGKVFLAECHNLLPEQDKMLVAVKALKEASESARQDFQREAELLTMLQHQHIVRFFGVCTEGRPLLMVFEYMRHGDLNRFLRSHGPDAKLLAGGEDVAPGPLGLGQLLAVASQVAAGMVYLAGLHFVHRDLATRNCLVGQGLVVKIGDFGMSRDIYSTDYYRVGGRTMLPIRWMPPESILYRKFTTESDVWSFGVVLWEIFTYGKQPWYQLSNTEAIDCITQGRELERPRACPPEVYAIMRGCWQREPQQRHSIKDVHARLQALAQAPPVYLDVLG

[13] = target: Mitogen-activated protein kinase 15 (Homo sapiens, UniProt Q8TD08); test: Inhibition of human ERK8 in presence of ATP by radiometric kinase assay
[14] = target: Ribosomal protein S6 kinase alpha-3 (Homo sapiens, UniProt P51812); test: Inhibition of human RSK2 by FRET based Z-LYTE kinase assay
[15] = target: Tyrosine-protein kinase Yes (Homo sapiens) (UniProt P07947); test: Inhibition of human YES1 assessed as remaining activity at 10 uM in presence of ATP by radiometric kinase assay relative to control
[16] = target: Mitogen-activated protein kinase 13 (Homo sapiens) (UniProt O15264); test: Inhibition of human p38d MAPK assessed as remaining activity at 10 uM in presence of ATP by radiometric kinase assay relative to control
[17] = target: Mitogen-activated protein kinase 9 (Homo sapiens) (UniProt P45984); test: Inhibition of human JNK2 assessed as remaining activity at 10 uM in presence of ATP by radiometric kinase assay relative to control
Mitogen-activated protein kinase 9 (Homo sapiens), sequence (P45984 whole entry, looked up): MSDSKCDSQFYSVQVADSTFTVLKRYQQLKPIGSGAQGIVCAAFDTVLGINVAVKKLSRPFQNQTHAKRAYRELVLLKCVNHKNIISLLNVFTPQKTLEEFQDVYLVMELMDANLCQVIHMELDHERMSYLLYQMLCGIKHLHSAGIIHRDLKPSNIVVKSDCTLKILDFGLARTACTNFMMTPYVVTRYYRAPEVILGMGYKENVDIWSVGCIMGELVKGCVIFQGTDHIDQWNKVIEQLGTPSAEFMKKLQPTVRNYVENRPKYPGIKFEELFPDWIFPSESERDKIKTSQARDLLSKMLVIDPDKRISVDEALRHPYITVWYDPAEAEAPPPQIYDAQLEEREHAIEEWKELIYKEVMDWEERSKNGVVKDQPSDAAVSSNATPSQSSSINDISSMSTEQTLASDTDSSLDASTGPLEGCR

[18] = Half life in BALB/C mouse plasma at 10 mg/kg, po by LC/MS-MS analysis; format: ADME, organism-based
Procedure, shortened: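 Female BALB/c mice received a single bolus of 10mg/kg, either i.v. or p.o. The oral vehicle was DPTW (10% DMSO, 20% PEG400, 5% Tween 80, 65% water). Plasma and spleen homogenates were extracted with methanol containing internal standards. Drug levels were measured by LC/MS-MS, and pharmacokinetic parameters were calculated from the concentration-time profiles.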

[19] = target: Protein kinase C gamma type (Homo sapiens) (UniProt P05129); test: Inhibition of human PKC gamma assessed as remaining activity at 10 uM in presence of ATP by radiometric kinase assay relative to control
[20] = target: Ephrin type-B receptor 3 (Homo sapiens) (UniProt P54753); test: Inhibition of human EPH-B3 assessed as remaining activity at 10 uM in presence of ATP by radiometric kinase assay relative to control
[21] = target: Tyrosine-protein kinase CSK (Homo sapiens) (UniProt P41240); test: Inhibition of human CSK assessed as remaining activity at 10 uM in presence of ATP by radiometric kinase assay relative to control
Tyrosine-protein kinase CSK (Homo sapiens), sequence (P41240 2-450 limits assumed): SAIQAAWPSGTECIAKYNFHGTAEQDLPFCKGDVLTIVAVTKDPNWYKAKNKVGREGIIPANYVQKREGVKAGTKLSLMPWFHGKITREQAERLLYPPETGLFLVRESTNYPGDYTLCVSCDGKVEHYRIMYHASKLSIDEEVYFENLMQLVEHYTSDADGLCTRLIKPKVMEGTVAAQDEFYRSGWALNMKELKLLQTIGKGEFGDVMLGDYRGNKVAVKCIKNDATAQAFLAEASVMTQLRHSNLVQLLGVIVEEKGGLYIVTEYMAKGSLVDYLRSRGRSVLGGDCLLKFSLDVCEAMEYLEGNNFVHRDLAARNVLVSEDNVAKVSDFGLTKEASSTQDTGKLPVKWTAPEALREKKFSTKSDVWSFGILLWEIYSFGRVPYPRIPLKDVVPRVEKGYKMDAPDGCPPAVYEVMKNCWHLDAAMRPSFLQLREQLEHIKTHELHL

[22] = Toxicity in Emu-Myc driven transgenic mouse transplant model of B-cell lymphoma assessed as reduction in weight of the brachial/axillary lymph nodes at 150 mg/kg, po administered for 9 days; format: organism-based; settings: in vivo, 216 h, time 9 day
Mus musculus [23] = test: In vivo inhibition of CHK1 in CRTac:Ncr-Fox1 mouse xenografted with human HT-29 cells assessed as reduction of phosphorylation of CHK1 on S296 at 50 mg/kg, po administered for 24 hrs by Western blotting analysis; format: functional, organism-based; procedure, shortened: as §1
[24] = Tmax in BALB/C mouse spleen at 10 mg/kg, iv by LC/MS-MS analysis; format: ADME, organism-based
[25] = Toxicity in Emu-Myc driven transgenic mouse transplant model of B-cell lymphoma assessed as reduction in weight of the inguinal lymph nodes at 150 mg/kg, po administered for 9 days; format: organism-based; settings: in vivo, 216 h, time 9 day
[26] = target: Serine/threonine-protein kinase STK11 (Homo sapiens) (UniProt Q15831); test: Inhibition of human LKB1 assessed as remaining activity at 10 uM in presence of ATP by radiometric kinase assay relative to control
Serine/threonine-protein kinase STK11 (Homo sapiens), sequence (Q15831 whole entry): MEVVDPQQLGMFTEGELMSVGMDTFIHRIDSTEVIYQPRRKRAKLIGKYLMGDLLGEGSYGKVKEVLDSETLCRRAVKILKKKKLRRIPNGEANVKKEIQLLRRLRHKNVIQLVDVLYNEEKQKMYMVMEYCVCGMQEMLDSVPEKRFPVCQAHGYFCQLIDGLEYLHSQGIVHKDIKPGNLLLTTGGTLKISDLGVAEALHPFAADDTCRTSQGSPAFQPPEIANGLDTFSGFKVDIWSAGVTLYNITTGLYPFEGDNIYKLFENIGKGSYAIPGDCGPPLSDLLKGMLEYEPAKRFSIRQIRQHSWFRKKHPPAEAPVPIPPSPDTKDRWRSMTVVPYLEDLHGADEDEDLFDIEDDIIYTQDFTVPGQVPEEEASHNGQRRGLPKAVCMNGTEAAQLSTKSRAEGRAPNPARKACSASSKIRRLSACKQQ

[27] = target: MAP kinase-activated protein kinase 5 (Homo sapiens) (UniProt Q8IW41); test: Inhibition of human PRAK assessed as remaining activity at 10 uM in presence of ATP by radiometric kinase assay relative to control
[28] = target: Glycogen synthase kinase-3 beta (Homo sapiens) (UniProt P49841); test: Inhibition of human GSK3b assessed as remaining activity at 10 uM in presence of ATP by radiometric kinase assay relative to control
Glycogen synthase kinase-3 beta (Homo sapiens), sequence (P49841 whole entry, looked up): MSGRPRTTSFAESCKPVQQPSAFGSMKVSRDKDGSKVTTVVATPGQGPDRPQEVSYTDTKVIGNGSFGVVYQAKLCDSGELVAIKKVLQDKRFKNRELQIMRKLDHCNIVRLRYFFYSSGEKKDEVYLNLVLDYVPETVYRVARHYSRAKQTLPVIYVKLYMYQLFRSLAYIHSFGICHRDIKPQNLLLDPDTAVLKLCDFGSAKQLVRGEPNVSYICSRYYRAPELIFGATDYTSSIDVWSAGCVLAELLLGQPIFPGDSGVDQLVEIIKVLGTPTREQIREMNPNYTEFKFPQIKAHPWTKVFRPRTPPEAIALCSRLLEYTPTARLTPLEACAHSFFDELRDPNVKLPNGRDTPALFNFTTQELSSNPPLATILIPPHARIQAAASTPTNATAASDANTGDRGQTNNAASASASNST

Inhibitor of nuclear factor kappa-B kinase subunit epsilon (Homo sapiens), sequence (Q14164 whole entry): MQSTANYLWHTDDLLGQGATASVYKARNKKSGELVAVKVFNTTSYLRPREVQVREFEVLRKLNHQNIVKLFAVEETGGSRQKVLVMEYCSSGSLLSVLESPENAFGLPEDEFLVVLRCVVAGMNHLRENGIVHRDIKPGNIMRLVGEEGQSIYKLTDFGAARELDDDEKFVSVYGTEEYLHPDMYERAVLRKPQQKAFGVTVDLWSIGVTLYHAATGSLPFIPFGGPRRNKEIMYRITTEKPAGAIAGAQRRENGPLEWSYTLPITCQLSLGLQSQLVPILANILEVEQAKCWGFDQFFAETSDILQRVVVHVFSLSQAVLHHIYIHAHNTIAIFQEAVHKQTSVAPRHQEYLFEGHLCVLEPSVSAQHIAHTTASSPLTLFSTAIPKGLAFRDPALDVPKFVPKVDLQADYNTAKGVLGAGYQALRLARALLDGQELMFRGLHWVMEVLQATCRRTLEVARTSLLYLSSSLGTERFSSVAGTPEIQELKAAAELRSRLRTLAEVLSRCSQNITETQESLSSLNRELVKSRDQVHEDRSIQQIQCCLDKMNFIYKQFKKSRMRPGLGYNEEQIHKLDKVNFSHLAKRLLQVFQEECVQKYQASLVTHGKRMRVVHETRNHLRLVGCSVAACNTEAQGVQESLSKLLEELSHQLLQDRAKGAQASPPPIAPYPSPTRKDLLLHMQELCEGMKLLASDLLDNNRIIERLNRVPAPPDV

Activity [1]: 102%
IC50 [2]: 1370 nM
Cmax [3]: 4 µM
inhibition [4]: 94%
Activity (Homo sapiens): 32%
Activity [6]: 100%
Activity [7]: 67%
IC50 [8]: 3850 nM
Activity [9]: 62%
Activity [11]: 54%
Activity [12]: 31%
IC50 [14]: 361 nM
Activity [15]: 65%
Activity [16]: 54%
Activity [17]: 107%
half-life [18]: 2.85 h
Activity [19]: 87%
Activity [20]: 93%
Activity [21]: 82%
Tmax [24]: 0.5 h
Activity [26]: 44%
Activity [27]: 71%
Activity [28]: 47%
Structure (SMILES): N#Cc1cnc(Nc2cc(NC[C@H]3CNCCO3)c(C(F)(F)F)cn2)cn1 [SRA-737]
Activity (HT-29): Active
Activity (Mus musculus [5]): Active
Activity [10]: Toxic
IC50 [13]: 130 nM
Activity [22]: Toxic
Activity (Mus musculus [23]): Active
Activity [25]: Toxic
